Experimental findings from article PMC4658283 (Toxicology, 2015) are described below.

Counter-ions that a name gives are not always drawn.

Common to all, as to format: in vivo, rat
Data set [1] in a line: PCB 95 and OH-PCB tissue levels by GC-ECD. An outline of the steps:
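Killed 4 h after last injection (~28 h post-PCB). Tissues homogenized with diatomaceous earth and extracted over Florisil. OH-PCBs analysed as methylated derivatives; splitless injection at 280°C; PCB 204 internal standard.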

A further data set deals with CYP2B protein. Nature of the data set: Western blot analysis of CYP2B protein in liver and cortex microsomes. The conditions noted are these: liver microsomes; 7 d exposure. (Immunoblotting shows a protein as a band on a membrane.)
Data set [2] is described as follows: Enantioselective analysis of PCB 95 in tissues. The conditions noted are these: both experimental groups.
Setting [3] is: both experimental groups dosed with PCB 95.

As for `Oc1cc(Cl)c(-c2cc(Cl)ccc2Cl)c(Cl)c1Cl` [4-95, 2,2′,3,5′,6-pentachlorobiphenyl-4-ol], in data set [1] (setting [3]), the “detection of OH-PCB metabolite in blood and liver” value (“detection of OH-PCB metabolite” below) is reported as “detected”.

For the compound `Oc1cc(Cl)c(-c2c(Cl)ccc(Cl)c2Cl)cc1Cl` [4′-95], in data set [1] (setting [3]), the “detection of OH-PCB metabolite” value is reported as “detected”.

Consider `Oc1cc(Cl)c(Cl)c(-c2cc(Cl)ccc2Cl)c1Cl` [5-95, 2,2′,3,5′,6-pentachlorobiphenyl-5-ol], for which, in data set [1] (setting [3]), the “detection of OH-PCB metabolite” value is given as “detected”; the “detection of metabolite in adipose tissue” value is on record as “detected as a minor metabolite”.

As to `COc1c(Cl)c(Cl)c(-c2cc(Cl)ccc2Cl)c(Cl)c1OC` [4,5-95, 4,5-dimethoxy-2,2′,3,5′,6-pentachlorobiphenyl], the “detection of OH-PCB metabolite” value in data set [1] (setting [3]) was “detected”.

As to `Clc1ccc(Cl)c(-c2c(Cl)ccc(Cl)c2Cl)c1` [PCB 95, 2,2′,3,5′,6-Pentachlorobiphenyl], the “hepatic CYP2B protein levels relative to vehicle controls (densitometry, normalized to GAPDH)” value in the data set on CYP2B protein is “neither nicotine nor PCB 95 alone changed hepatic CYP2B levels”. Also, in data set [2], the “rank order of tissue EF values for PCB 95” value is recorded as “blood (sample pooled across experimental groups) > liver > muscle (samples pooled within experimental groups) > cortex > adipose”.

As for `CN1CCC[C@H]1c1cccnc1` [Nicotine, (−)-Nicotine hydrogen tartrate salt, reference compound], the “effect of nicotine co-exposure on levels of the parent compound PCB 95 in tissues” value in data set [1] (nicotine 1 mg/kg/d s.c. 7 d plus PCB 95 6 mg/kg/d p.o., cortex, cerebellum, adipose, blood, liver, muscle) is on record as “no effect”.

For the compound `COc1c(Cl)cc(Cl)c(-c2cc(Cl)ccc2Cl)c1Cl` [3-103, 3-Methoxy-2,2′,4,5′,6-pentachlorobiphenyl], in data set [1] (setting [3]), the “detection of OH-PCB metabolite” value is on record as “detected”.
